According to paper PMC3188443 (Biochemical pharmacology, 2010):
Ends that are not written are not given here.

What was measured:
[1] = molecular target: T1, Stat3 (Mus musculus, UniProt P42227); assay: Surface Plasmon Resonance analysis of binding to immobilized His-tagged Stat3; design: species or system murine; settings: 0-5 μM peptide as analyte
Method in brief: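 His-tagged Stat3 expressed in E. coli BL21(DE3), purified on a Ni-ion Sepharose column, and captured on a HisCap sensor chip by injecting 50 μg/ml protein. Analytes were unphosphorylated or phosphotyrosine gp-130 heptapeptides at 0-5 μM, passed over the chip. Running buffer was 1X PBS, 0.5% DMSO. Association and dissociation rate constants were fitted, and KD was taken as their ratio.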

[2] = molecular target: T1, Stat3; format: binding, murine; settings: 150 nM His-Stat3, unlabeled peptide
[3] = molecular target: His-tagged murine Stat3 protein (murine) (UniProt P42227); assay: SPR
[4] = molecular target: His-tagged murine Stat3 protein (murine) (UniProt P42227); assay: fluorescence polarisation

T1 sequence (P42227 whole entry): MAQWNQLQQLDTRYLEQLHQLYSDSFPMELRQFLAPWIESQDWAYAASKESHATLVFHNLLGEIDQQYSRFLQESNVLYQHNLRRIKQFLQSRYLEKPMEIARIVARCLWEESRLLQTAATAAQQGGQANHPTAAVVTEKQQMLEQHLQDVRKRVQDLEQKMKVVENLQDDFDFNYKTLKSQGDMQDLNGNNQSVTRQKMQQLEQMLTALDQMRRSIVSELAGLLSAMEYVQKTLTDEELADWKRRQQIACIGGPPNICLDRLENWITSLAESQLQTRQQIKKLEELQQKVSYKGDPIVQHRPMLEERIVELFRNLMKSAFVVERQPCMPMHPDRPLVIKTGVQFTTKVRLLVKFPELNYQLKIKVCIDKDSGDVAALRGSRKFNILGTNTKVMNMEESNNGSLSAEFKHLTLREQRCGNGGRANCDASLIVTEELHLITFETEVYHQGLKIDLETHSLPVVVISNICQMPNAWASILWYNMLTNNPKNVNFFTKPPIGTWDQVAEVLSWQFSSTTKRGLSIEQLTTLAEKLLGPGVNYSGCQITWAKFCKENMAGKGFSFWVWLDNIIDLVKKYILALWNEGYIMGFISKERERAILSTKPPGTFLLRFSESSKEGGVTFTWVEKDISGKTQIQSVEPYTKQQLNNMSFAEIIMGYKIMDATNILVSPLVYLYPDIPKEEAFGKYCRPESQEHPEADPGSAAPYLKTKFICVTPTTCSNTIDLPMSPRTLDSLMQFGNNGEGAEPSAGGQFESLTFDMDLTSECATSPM
His-tagged murine Stat3 protein (murine), sequence (P42227 whole entry): as above

binding to Stat3 (SPR) [1] | inhibition in the FP assay, in words [2] | Kd [3] | IC50 [4] | Substance
no significant binding | no evidence of inhibition | – | – | GYLPQTV-NH2
– | – | 24 nM | 300 nM | GpYLPQTV-NH2, high affinity Stat3-binding phosphoTyr peptide derived from the IL-6R subunit gp-130
